From ChEMBL document CHEMBL2021845, “Targeting anthracycline-resistant tumor cells with synthetic aloe-emodin glycosides” (ACS Med Chem Lett, 2011)
pIC50: −log10 of the molar value. Active and inactive are the calls of the source. The rule behind the calls is not given here.

Legend:
MOLT-4 = assay: Cytotoxicity against human MOLT4 cells after 24 hrs by XTT assay; format: functional, cell-based; details: MOLT-4, 24 h
OVCAR-3 [1] = assay: Cytotoxicity against human OVCAR3 cells after 24 hrs by XTT assay; format: functional, cell-based; details: OVCAR-3, 24 h
MCF7 [2] = assay: Cytotoxicity against human MCF7 cells after 24 hrs by XTT assay; format: functional, cell-based; details: MCF7, 24 h
SK-OV-3 [3] = assay: Cytotoxicity against human SKOV3 cells after 24 hrs by XTT assay; format: functional, cell-based; details: SK-OV-3, 24 h
[4] = Cytotoxicity against human NAR cells after 24 hrs by XTT assay; format: functional, cell-based
Nucleic Acid [5] = assay: Binding affinity to Escherichia coli pBR322 DNA assessed as DNA migration at 200 uM after 15 mins by agarose gel electrophoresis; format: nucleic-acid assay
Outline: (§1)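 Supercoiled plasmid pBR322 DNA was preincubated with compound at 200 or 20 μM. Samples were run on a 1% agarose gel for 4 h at 70 V and stained with ethidium bromide. Unwinding was judged qualitatively from the shift in migration of supercoiled DNA against a no-drug lane.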

Nucleic Acid [6] = assay: Binding affinity to Escherichia coli pBR322 DNA assessed as DNA unwinding at 5 to 10 uM after 15 mins by agarose gel electrophoresis; format: nucleic-acid assay
OVCAR-3 [7] = assay: Cytotoxicity against human OVCAR3 cells assessed as induction of cell death at 10 uM after 24 hrs by trypan blue dye exclusion test; format: functional, cell-based
Outline: (§2)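 Cells were incubated with 10 μM compound for 24 h. A trypan blue dye exclusion test in cell suspension then counted total and dye-stained (dead) cells against an untreated control.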

[8] = Cytotoxicity against human lymphocytes assessed as cell viability after 3 hrs by XTT assay relative to untreated control; format: cell-based; details: Lymphocyte
Outline: (§3)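 Normal human lymphocytes from two individual donors were exposed to compound for 24 h or for a 3 h incubation. Viability was expressed relative to an untreated-cell control, and IC50 was derived per blood sample.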

[9] = Toxicity in Wistar rat erythrocytes assessed as hemolysis at 50 uM after 1 hr; format: cell-based, Erythrocyte; details: read-out: Activity
[10] = Cellular uptake in doxorubicin-resistant human NAR cells at 5 uM after 2 hrs by confocal microscopic analysis; format: ADME, cell-based
Outline: (§4)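 P-gp-overexpressing NAR ovarian cancer cells were incubated with 5 μM compound for 2 h, then fixed in paraformaldehyde. Plasma membranes were stained with carbocyanine tracer DiD. Confocal imaging used Ex/Em 488/525 nm for the drug and 640/685 nm for DiD, to localize drug in membrane versus cell interior.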

[11] = Cytotoxicity against human lymphocytes assessed as cell viability after 24 hrs by XTT assay relative to untreated control; format: cell-based; details: Lymphocyte; outline: as §3
NAR [12] = assay: Cytotoxicity against human NAR cells assessed as induction of cell death at 10 uM after 24 hrs by trypan blue dye exclusion test; format: functional, cell-based; outline: as §2
OVCAR-3 [13] = assay: Cytotoxicity against human OVCAR3 cells assessed as cell viability at 20 uM after 24 hrs by XTT assay; format: functional; details: OVCAR-3, 24 h, read-out: Activity
MCF7 [14] = assay: Cytotoxicity against doxorubicin-resistant human MCF7 cells assessed as cell viability at 20 uM after 24 hrs by XTT assay; format: functional; details: MCF7, 24 h, read-out: Activity
SK-OV-3 [15] = assay: Cytotoxicity against human SKOV3 cells assessed as cell viability at 20 uM after 24 hrs by XTT assay; format: functional; details: SK-OV-3, 24 h, read-out: Activity
NAR [16] = assay: (§5) Cytotoxicity against doxorubicin-resistant human NAR cells assessed as cell viability at 100 uM after 24 hrs by XTT assay; format: functional
Outline: (§6)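 NAR ovarian cancer cells with P-glycoprotein efflux pump overexpression; 24 h exposure to compound up to 100 μM; cell viability read-out.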

Nucleic Acid [17] = assay: Binding affinity to Escherichia coli pBR322 DNA assessed as DNA migration at 20 uM after 15 mins by agarose gel electrophoresis; format: nucleic-acid assay; outline: as §1
[18] = Cytotoxicity against human lymphocytes assessed as cell viability at 20 uM after 24 hrs by XTT assay relative to untreated control; format: cell-based, Lymphocyte; details: read-out: Activity
Outline: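 Normal human lymphocyte samples from two individuals; 24 h incubation with compound at 20 μM; viability expressed relative to an untreated cell control.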

[19] = Drug uptake in doxorubicin-resistant human NAR cell plasma membrane at 5 uM after 2 hrs by confocal microscopic analysis; format: ADME, cell-based; outline: as §4
[20] = as §5; format: functional; details: read-out: Activity; outline: as §6

Row | Compound | pIC50 (MOLT-4) | pIC50 (OVCAR-3 [1]) | pIC50 (MCF7 [2]) | pIC50 (SK-OV-3 [3]) | pIC50 [4] | Activity (Nucleic Acid [5]) | Activity (Nucleic Acid [6]) | Activity (OVCAR-3 [7]) | hemolysis at 1 h, 50 µM [9] | Activity (NAR [12]) | viability at 20 µM (OVCAR-3 [13]) | viability at 20 µM (MCF7 [14]) | viability at 20 µM (SK-OV-3 [15]) | viability at 24 h, 20 µM [18] | further results
1 | C[C@@H]1O[C@@H](OCc2cc(O)c3c(c2)C(=O)c2cccc(O)c2C3=O)C[C@@H](N)[C@H]1O | 5.27 | 4.80 | 4.90 | 4.87 | 4.74 | inactive | inactive | – | – | – | – | – | – | – | –
2 | C[C@@H]1O[C@@H](OCc2cc(O)c3c(c2)C(=O)c2cccc(O)c2C3=O)C[C@H](N)[C@H]1O | 5.24 | 5.28 | 5.15 | 5.16 | 5.07 | inactive | inactive | Active | 3% | Active | – | – | – | – | pIC50 [8]: 5.52; Drug uptake [10]: Active; pIC50 [11]: 5.52
3 | C[C@H]1O[C@@H](OCc2cc(O)c3c(c2)C(=O)c2cccc(O)c2C3=O)C[C@H](N)[C@@H]1O | 4.89 | < 4.70 | < 4.70 | < 4.70 | 4.55 | inactive | inactive | – | – | – | 60% | 83% | 84% | – | –
4 | COc1cccc2c1C(=O)c1c(O)c3c(c(O)c1C2=O)C[C@@](O)(C(=O)CO)C[C@@H]3O[C@H]1C[C@H](N)[C@H](O)[C@H](C)O1 [DOXORUBICIN] | 6.70 | < 4.70 | < 4.70 | < 4.70 | < 4.00 | Active | – | inactive | 2% | inactive | 61% | 83% | 63% | 100% | Activity (NAR [16]): inactive; Activity (Nucleic Acid [17]): Active; Drug uptake [19]: Active
5 | O=C1c2cccc(O)c2C(=O)c2c(O)cc(CO)cc21 [ALOE-EMODIN] | < 4.70 | < 4.70 | < 4.70 | < 4.70 | < 4.00 | inactive | – | – | 0% | – | – | 77% | 98% | 77% | viability at 100 µM [20]: 78%
6 | C[C@H]1O[C@@H](OCc2cc(O)c3c(c2)C(=O)c2cccc(O)c2C3=O)C[C@@H](N)[C@@H]1O | 5.12 | 5.19 | 4.92 | < 4.70 | < 4.00 | inactive | inactive | – | – | – | – | – | 92% | – | –
